Measured values from ChEMBL document CHEMBL4304816, “A Novel Biphenyl-based Chemotype of Retinoid X Receptor Ligands Enables Subtype and Heterodimer Preferences” (ACS Med Chem Lett, 2019).
Active and inactive are the calls of the source. No cut-off for these calls is given here.

Key:
Assay type in all cases: cell-based
[1] = Agonist activity at full-length human RXR/LXR expressed in HEK293T cells at 20 uM after 14 to 16 hrs by dual-glo luciferase reporter gene assay relative to untreated control; details: HEK-293T, read-out: Activity
How it was run: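 RXR:LXR or RXR:PPARγ heterodimer reporter assay with test compound alone. Activation expressed relative to 0.1% DMSO vehicle. Three independent experiments, each in duplicate; mean reported.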

Homo sapiens = species: Homo sapiens; assay: Agonist activity at full-length human PPARgamma/RXR expressed in HEK293T cells at 20 uM after 14 to 16 hrs by dual-glo luciferase reporter gene assay relative to untreated control
How it was run: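 RXR:PPARγ heterodimer reporter assay in HEK293T cells with test compound alone. Mean relative activation is taken versus 0.1% DMSO, from three independent experiments each run in duplicate.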

[2] = molecular target: T1, Peroxisome proliferator-activated receptor gamma (Homo sapiens) (UniProt P37231); assay: Agonist activity at Gal4-LBD fused PPARgamma (unknown origin) expressed in HEK293T cells at 20 uM after 14 to 16 hrs by dual-Glo luciferase assay
T1 sequence (whole entry): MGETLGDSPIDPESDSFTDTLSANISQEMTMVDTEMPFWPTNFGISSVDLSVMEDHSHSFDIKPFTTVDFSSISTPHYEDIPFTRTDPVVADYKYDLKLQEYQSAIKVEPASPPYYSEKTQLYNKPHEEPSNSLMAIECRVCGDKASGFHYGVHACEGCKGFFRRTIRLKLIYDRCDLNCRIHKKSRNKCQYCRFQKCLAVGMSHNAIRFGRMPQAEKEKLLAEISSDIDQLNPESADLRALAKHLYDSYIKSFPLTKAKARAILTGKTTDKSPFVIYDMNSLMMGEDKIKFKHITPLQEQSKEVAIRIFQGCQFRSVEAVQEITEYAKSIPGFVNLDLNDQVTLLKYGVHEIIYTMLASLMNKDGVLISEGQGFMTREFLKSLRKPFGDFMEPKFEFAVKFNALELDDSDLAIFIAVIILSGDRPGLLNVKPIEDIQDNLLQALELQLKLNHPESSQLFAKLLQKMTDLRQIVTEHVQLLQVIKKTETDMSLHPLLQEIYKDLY
How it was run: (§1)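 Gal4-hybrid reporter gene selectivity panel of related nuclear receptors (PPARα/β/γ, RARα/β/γ) in HEK293T cells. Activity is read as mean fold activation versus 0.1% DMSO vehicle, n ≥ 2.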

[3] = molecular target: T2, Peroxisome proliferator-activated receptor alpha (Homo sapiens) (UniProt Q07869); assay: Agonist activity at Gal4-LBD fused PPARalpha (unknown origin) expressed in HEK293T cells at 20 uM after 14 to 16 hrs by dual-Glo luciferase assay; how it was run: as §1
T2 sequence (whole entry): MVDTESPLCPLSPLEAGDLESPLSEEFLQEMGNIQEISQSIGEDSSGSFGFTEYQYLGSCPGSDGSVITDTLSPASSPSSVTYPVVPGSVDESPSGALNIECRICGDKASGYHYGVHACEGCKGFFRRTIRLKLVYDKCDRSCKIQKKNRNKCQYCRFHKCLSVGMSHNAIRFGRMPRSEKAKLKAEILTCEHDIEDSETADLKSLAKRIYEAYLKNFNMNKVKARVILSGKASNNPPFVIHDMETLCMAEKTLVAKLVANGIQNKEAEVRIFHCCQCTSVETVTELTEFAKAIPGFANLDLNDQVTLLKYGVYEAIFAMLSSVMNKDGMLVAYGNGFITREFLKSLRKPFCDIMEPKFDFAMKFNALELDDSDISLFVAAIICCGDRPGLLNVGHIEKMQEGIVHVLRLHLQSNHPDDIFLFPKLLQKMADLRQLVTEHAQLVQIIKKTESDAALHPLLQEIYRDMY

[4] = Agonist activity at full-length human RXR/LXR expressed in HEK293T cells at 10 uM after 14 to 16 hrs in presence of 1 uM T0901317 by dual-glo luciferase reporter gene assay relative to T0901317; details: HEK-293T, read-out: Activity
How it was run: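 Synergy format: the test compound was co-applied with the partner-receptor reference agonist at 1 μM, either T0901317 (RXR:LXR) or rosiglitazone (RXR:PPARγ). Relative synergistic activation was derived from three independent experiments, each in duplicate; mean reported.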

[5] = molecular target: T3, Retinoic acid receptor RXR-gamma (Homo sapiens) (UniProt P48443); assay: Agonist activity at Gal4-LBD fused RXRgamma (unknown origin) expressed in HEK293T cells at 10 uM after 14 to 16 hrs by dual-Glo luciferase assay
T3 sequence (whole entry): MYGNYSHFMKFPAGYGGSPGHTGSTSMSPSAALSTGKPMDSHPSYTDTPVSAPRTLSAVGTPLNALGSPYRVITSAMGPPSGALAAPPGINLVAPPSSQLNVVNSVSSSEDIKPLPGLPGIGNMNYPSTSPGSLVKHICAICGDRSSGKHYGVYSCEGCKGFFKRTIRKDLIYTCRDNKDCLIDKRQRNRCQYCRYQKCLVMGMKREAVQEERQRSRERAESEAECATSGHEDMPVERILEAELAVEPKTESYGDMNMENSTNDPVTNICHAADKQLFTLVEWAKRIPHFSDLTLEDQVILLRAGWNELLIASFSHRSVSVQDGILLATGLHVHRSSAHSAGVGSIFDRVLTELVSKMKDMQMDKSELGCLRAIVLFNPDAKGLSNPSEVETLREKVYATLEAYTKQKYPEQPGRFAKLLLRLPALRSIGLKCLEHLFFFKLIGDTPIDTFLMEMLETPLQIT

[6] = molecular target: T4, Retinoic acid receptor RXR-beta (Homo sapiens) (UniProt P28702); assay: Agonist activity at Gal4-LBD fused RXRbeta (unknown origin) expressed in HEK293T cells assessed as fold activation after 14 to 16 hrs by dual-Glo luciferase assay relative to untreated control
T4 sequence (whole entry): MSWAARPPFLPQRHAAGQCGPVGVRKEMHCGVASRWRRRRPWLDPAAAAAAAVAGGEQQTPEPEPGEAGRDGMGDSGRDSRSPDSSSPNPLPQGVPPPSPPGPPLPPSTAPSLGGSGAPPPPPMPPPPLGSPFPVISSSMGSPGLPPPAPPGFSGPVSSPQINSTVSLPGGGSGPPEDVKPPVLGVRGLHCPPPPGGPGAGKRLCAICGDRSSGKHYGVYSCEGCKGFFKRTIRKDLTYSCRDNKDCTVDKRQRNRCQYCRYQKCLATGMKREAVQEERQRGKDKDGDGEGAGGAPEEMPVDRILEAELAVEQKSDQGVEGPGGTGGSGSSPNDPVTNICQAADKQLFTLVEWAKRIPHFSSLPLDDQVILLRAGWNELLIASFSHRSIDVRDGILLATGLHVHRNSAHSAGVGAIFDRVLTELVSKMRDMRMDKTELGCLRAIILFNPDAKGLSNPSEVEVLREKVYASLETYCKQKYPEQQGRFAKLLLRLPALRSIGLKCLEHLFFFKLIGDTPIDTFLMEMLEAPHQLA
How it was run: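 Gal4-hybrid RXRα/β/γ reporter gene assays in HEK293T cells. Fold activation is the maximal fold activation versus 0.1% DMSO.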

Cc1cc(-c2ccc(C(=O)O)cc2)cc(C(C)(C)C)c1
activity at 20 µM [1]: 87%
Activity (Homo sapiens): 91%
Activity [2]: Active
Activity [3]: Active

Cc1cc(-c2cc(C(F)(F)F)cc(C(F)(F)F)c2)ccc1CC(=O)O
activity at 10 µM [4]: 64%

Cc1cc(-c2cc(C(C)(C)C)cc(C(C)(C)C)c2)ccc1C(=O)O
Activity [5]: inactive
fold change (FC) [6]: 38
